# Source: PubChem
# Rows were chosen to be rich in hits. Some 2.3% of all compounds tested hit in one or more screens of this group.
# PAD4 FP inh: inhibitors of human PAD4; recombinant PAD4, RCA probe fluorescence polarization; Q9UM07; inhibition, % at 6.36 µM; 330,000 compounds, 0.41% hits;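 active means percent inhibition above a cutoff equal to the mean of all tested compounds plus 3 SD, cut at about 15% in these data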
# PME-1 inh: blocks human protein phosphatase methylesterase 1. inhibition, % at 5.9 µM. recombinant PME-1, FP-Rh probe fluorescence polarization. 320,000 compounds, 0.53% hits;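 active means inhibition above the campaign mean of all compounds plus 3 SD, cut at about 26% in these data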;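 further: competitive labeling of PME-1 active site by serine hydrolase directed probe; inhibitors block probe labeling so polarization falls and inhibition rises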
# Target sequence (Q9Y570 whole entry, looked up): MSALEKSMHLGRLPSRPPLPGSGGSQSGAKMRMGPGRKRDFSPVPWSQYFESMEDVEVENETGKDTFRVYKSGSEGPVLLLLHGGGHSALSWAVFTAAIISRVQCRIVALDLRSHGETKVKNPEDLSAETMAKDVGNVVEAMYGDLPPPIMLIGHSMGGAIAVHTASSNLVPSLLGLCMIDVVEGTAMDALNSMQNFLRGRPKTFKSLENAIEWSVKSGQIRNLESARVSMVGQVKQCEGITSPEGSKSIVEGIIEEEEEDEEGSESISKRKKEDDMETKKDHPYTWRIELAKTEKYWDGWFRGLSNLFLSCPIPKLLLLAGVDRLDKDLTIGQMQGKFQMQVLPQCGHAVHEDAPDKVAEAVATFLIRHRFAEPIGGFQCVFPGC
# GSTO1 counter: counter-screen for RBBP9 inhibitors: inhibitors of human GSTO1 | P78417 | AID 1974 | recombinant GSTO1, activity-based probe fluorescence polarization | inhibition, % at 5.96 µM | 300,000 compounds, 1.1% hits;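 active means inhibition above the campaign mean inhibition plus 3 SD, cut at about 35% in these data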
# PRMT1 FP inh: PRMT1 (human) inhibition, primary screen; Q99873; recombinant PRMT1, activity-based probe fluorescence polarization; inhibition, % at 2.79 µM; 370,000 compounds, 1.3% hits; AID 652257;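 active means inhibition above about 21% made by adding two undisclosed values, limit read from the data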
# RBBP9 inhibitor: blocks human serine hydrolase RBBP9; AID 1515; 220,000 compounds, 0.2% hits; recombinant RBBP9, FP-Rh probe fluorescence polarization; inhibition, % at 7.94 µM;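 active means inhibition above the campaign mean of all tested compounds plus 3 SD, cut at about 14% in these data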
# Target sequence (O75884 whole entry, looked up): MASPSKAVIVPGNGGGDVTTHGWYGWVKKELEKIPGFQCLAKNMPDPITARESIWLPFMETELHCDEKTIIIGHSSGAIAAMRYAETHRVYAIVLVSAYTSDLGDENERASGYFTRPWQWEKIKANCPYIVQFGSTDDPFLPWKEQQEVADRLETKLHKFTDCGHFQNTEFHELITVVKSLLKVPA
#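 Measured by: FP readout at 525/598 nm; material: recombinant human RBBP9; also added: Serine-hydrolase probe FP-Rh, 375 nM pre-mixing; medium: Tris buffer pH 8.0, NaCl, Pluronic; replication: one well per compound; doses: one concentration, 7.94 µM nominal, 0.794% DMSO; timing: preincubation 30 min plus labeling 45 min at 25 °C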
# Fam108B counter: Fam108B inhibition, counter-screen for RBBP9 inhibitors | 300,000 compounds, 0.33% hits | AID 1947 | recombinant Fam108B, FP-Rh probe fluorescence polarization | inhibition, % at 9.51 µM;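 active means inhibition above the screen mean inhibition plus 3 SD, computed separately per campaign, cut at about 18% in these data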;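 further: inhibitors lower polarization as less probe binds the enzyme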
# PRMT1 inh conf: PRMT1 (human) inhibition, FP confirmation; inhibition, % at 2.79 µM; recombinant His-PRMT1, activity-based probe fluorescence polarization; 3,300 compounds, 42% hits; shares compounds with PRMT1 FP inh; AID 687036;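 active means mean inhibition across replicates above the hit cutoff derived for the earlier primary screen, cut at about 22% in these data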
# Hits are given with their value; i = inactive; nt = not tested or not shown.
SMILES,PAD4 FP inh,PME-1 inh,GSTO1 counter,PRMT1 FP inh,RBBP9 inhibitor,Fam108B counter,PRMT1 inh conf
Cc1cccc(Cn2c(C(=O)OC(C)C)cc3c2ccn3C)c1,i,i,i,36.0,i,i,i
CN(C)CCCN(C(=O)CCOc1ccccc1)c1nc2c(F)cccc2s1,nt,nt,nt,30.9,i,nt,i
O=C(O)C1CCN(C(=O)c2ccccc2Cl)CC1,i,i,i,i,i,i,nt
CCOC(=O)C1CCCN(S(=O)(=O)c2ccc(S(=O)(=O)N(CC)CC)cc2)C1 (stereo not drawn),i,i,i,i,i,i,nt
CCOC(=O)CN1C(=O)N[C@@H](c2ccccc2)C(C(=O)OC)=C1C,i,i,i,nt,i,i,nt
CCc1ccc(O)c(N=Cc2cccc(C)c2O)c1,i,i,i,i,i,i,nt
O=C1C(Cl)=C(N2CCOCC2)C(=O)N1c1ccccc1F,i,i,i,40,nt,i,i
COCCSc1ccccc1C(=O)Nc1cc(C)on1,i,i,i,26.2,i,i,22.2
CC(C)CC(NC(=O)c1cccc(Cl)c1)C(=O)O (stereo not drawn),i,i,i,i,i,i,nt
CCn1c(SCc2ccc(C)cc2)nnc1-c1cnccn1,i,i,i,i,i,i,nt
COC/C=C/C1=CC2=CC(=O)C(C)(OC(=O)C3CCCC3)C(=O)C2=CO1 (stereo not drawn),i,i,i,46.4,nt,i,24.4
O=C(O)/C(=C\c1ccco1)NC(=O)c1cccc2ccccc12,i,i,i,33,i,i,i
CC(C)C[C@H]1C(=O)N2CCC[C@H]2[C@]2(O)O[C@](NC(=O)C3C=C4c5cccc6[nH]c(Br)c(c56)C[C@H]4N(C)C3)(C(C)C)C(=O)N12 (stereo partly drawn),i,i,i,i,nt,i,nt
CC(=O)NNC(=S)NC(=O)c1cccc([N+](=O)[O-])c1,i,i,i,48.1,i,i,i
O=C(CCCN1C(=O)/C(=C/c2ccccc2Cl)SC1=S)NNC(=O)c1cccnc1,i,i,i,i,i,i,nt
Cc1ccc(C2(C)NC(=O)N(CC(=O)Nc3cc(C)on3)C2=O)cc1 (stereo not drawn),i,i,i,i,i,i,nt
CC(=O)Nc1cccc(N2C(=O)CC(N3CCC(C(=O)N4CCCCC4)CC3)C2=O)c1 (stereo not drawn),i,i,i,79.4,i,i,i
O=S(=O)(c1cccc2nsnc12)N1CCN(c2ccccc2F)CC1,i,i,i,i,i,i,nt
Cc1ccc([C@@H]2C3COCC=C3C(C#N)=C(N)C2(C#N)C#N)o1 (stereo partly drawn),i,i,i,28.3,i,i,i
O=C(NC(Cc1ccccc1)C(=O)O)/C(=C\c1ccco1)NC(=O)c1ccc(Br)cc1 (stereo not drawn),i,i,i,35,i,i,i
O=C1CCCN1c1ccc(C(=O)N(Cc2nnc(-c3ccc(Cl)cc3)o2)C2CC2)cc1,i,i,i,i,nt,i,nt
CCC(=O)Nc1cc(OC)c(NC(=S)Nc2ccccc2CC)cc1OC,nt,nt,nt,47.1,nt,nt,i
O=C(CCc1ccccc1)NN1C(=O)C2C3C=CC(O3)C2C1=O (stereo not drawn),i,i,i,57,i,i,i
Cc1cc(C)n2nc(N)c(N=Nc3cccc(Cl)c3)c2n1,i,i,i,58,i,i,i
CSc1ncccc1C(=O)OCC(=O)NC1CCS(=O)(=O)C1 (stereo not drawn),i,i,i,i,i,i,nt
SMILES,PAD4 FP inh,PME-1 inh,GSTO1 counter,PRMT1 FP inh,RBBP9 inhibitor,Fam108B counter,PRMT1 inh conf
CC1(C(=O)NS(=O)(=O)c2ccc(Cl)s2)CCN1C(=O)Cc1cc(F)ccc1F (stereo not drawn),nt,nt,nt,i,nt,nt,nt
Cn1c(=O)c2[nH]c(N3CCN(c4cccc(O)c4)CC3)nc2n(C)c1=O,i,i,i,i,i,i,nt
O=C(C(Cc1ccccc1)n1cccc1)N1CCCCC1 (stereo not drawn),i,i,i,i,i,i,nt
CN(C(=O)c1sc2nc(N3CCOCC3)c3c(c2c1N)CCCC3)c1ccccc1,i,i,i,26,i,i,i
CCC(Oc1ccccc1)C(=O)Nc1nc2ccccc2[nH]1 (stereo not drawn),i,i,i,26.3,i,i,i
COc1cccc(CC(=O)Nc2ccc(S(=O)(=O)N3CCCCC3)cc2)c1,i,nt,nt,i,nt,nt,nt
CCn1c(C(=O)N2CCc3ccccc3C2)cc2sccc21,i,i,i,25.4,i,i,i
CN1c2ccsc2C(O)=C(C(=S)Nc2ccc(F)c(Cl)c2)S1(=O)=O,i,i,i,30.2,i,i,i
COc1ccc(NC(=S)NCCCN2CCCC2)cc1Cl,i,i,i,i,i,i,nt
CCN(CC(=O)Nc1ccc(NC(C)=O)cc1)CC(=O)Nc1ccc(F)c(Cl)c1,i,i,i,i,i,i,nt
Cc1ccc(NC(=O)c2cc(N3C(=O)C=CC3=O)ccc2N2CCOCC2)cc1Cl,i,i,i,90,i,i,103
COc1ccc(-n2ccnc(SCC(=O)NCc3ccccc3Cl)c2=O)cc1,i,i,i,88,nt,i,i
Cc1cccc(C2=NN(c3ccccc3)[C@H](CO)[C@H]2c2ccc(F)cc2)c1,i,nt,nt,i,nt,nt,nt
O=c1c2ccccc2sn1-c1cccc(Cl)c1,nt,nt,nt,82.4,nt,nt,83.8
CC1=C(C)C(=O)C(N2CCOCC2)=CC1=O,nt,nt,nt,i,i,nt,nt
Cc1nnc(SCC2=C(C(=O)O)N3C(=O)C(NC(=O)Cn4nc(C(F)F)c(Cl)c4C)C3SC2)s1 (stereo not drawn),i,i,i,27.9,i,i,38.5
Cc1cc(C)cc(C(N)=Nc2cccc(C#N)c2)c1,i,i,i,i,nt,i,nt
Cc1nnc(SCC2=C(C(=O)O)N3C(=O)C(NC(=O)COc4ccc(F)cc4)C3SC2)s1 (stereo not drawn),i,i,nt,31.3,nt,nt,22.8
CCN(CC)C(=O)CSc1nnc2nnc3cc(OC)ccc3n12,i,i,i,29.3,i,i,26.5
Cc1[nH]nc2c1C(c1ccc(F)cc1)C(C#N)=C(N)O2 (stereo not drawn),i,i,i,i,i,i,nt
CCN(CC)C(=O)CSc1nnc(COc2ccc(OC)cc2)n1N,i,i,i,i,i,i,nt
S=C(NCc1ccco1)Nc1cc(-c2ccccc2)[nH]n1,i,i,i,31.9,i,i,28.9
COc1ccc(OC)c(NC(=O)C2CCCN(S(=O)(=O)c3c(C)noc3C)C2)c1 (stereo not drawn),i,i,i,i,i,i,nt
N#CC1=C(N)C2=CCCC[C@H]2[C@H](c2ccc(Br)cc2)C1(C#N)C#N,i,i,i,nt,i,i,nt
CN(C)c1ccc(C=Cc2nccc3ccccc23)cc1,nt,nt,nt,139.4,nt,nt,60.6
COc1cccc(NC(=O)NC2(C(=O)N3CCC(O)CC3)CCCCC2)c1,i,i,i,i,nt,i,nt
